Test results reported in ChEMBL document CHEMBL1177884, “1,2-ethane bis-1-amino-4-benzamidine is active against several brain insult and seizure challenges through anti-NMDA mechanisms targeting the 3H-TCP binding site and antioxidant action” (Eur J Med Chem, 2010).
Active and inactive are the calls of the source.

How the values were obtained:
[1] = test system: Mus musculus; experiment: Neurotoxicity in Swiss mouse assessed as inability of animal to maintain on rotarod at 30 mg/kg, ip after 4 hrs by rotarod test; type: toxicity, organism-based; settings: in vivo
In short: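 Minimal acute neurotoxicity assessed by rotarod: mouse placed on a 1 inch knurled rod rotating at 6 rpm, at 15 min, 30 min, 1 h or 4 h after ip dosing in methylcellulose.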

[2] = test system: Mus musculus; experiment: Anticonvulsant activity in Swiss mouse assessed as inhibition of maximal electroshock-induced seizures at 100 mg/kg, ip after 30 mins; type: functional, organism-based; parameters: dose 100 mg/kg
In short: (§1)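 Mice dosed ip with compound in methylcellulose at 30, 100 or 300 mg/kg. MES or subcutaneous pentylenetetrazol seizure tests run 30 min and 4 h after dosing, and occasionally at 15 min and 1 h. Activity scored as the percentage of animals protected, in bands (75–100%, 50–75%, 25–50%, 0–25%, none).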

[3] = test system: Mus musculus; experiment: Anticonvulsant activity in Swiss mouse assessed as inhibition of maximal electroshock-induced seizures at 100 mg/kg, ip after 4 hrs; type: functional, organism-based; parameters: dose 100 mg/kg; in short: as §1
[4] = test system: Mus musculus; experiment: Anticonvulsant activity in Swiss mouse assessed as inhibition of ScPTZ-induced seizures at 30 mg/kg, ip after 4 hrs; type: functional, organism-based; parameters: dose 30 mg/kg
In short: (§2)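 Mice dosed ip with compound in methylcellulose at 30, 100 or 300 mg/kg. MES or subcutaneous pentylenetetrazol seizure tests run 30 min and 4 h after dosing, and occasionally at 15 min and 1 h.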

[5] = test system: Mus musculus; experiment: Anticonvulsant activity in Swiss mouse assessed as inhibition of maximal electroshock-induced seizures at 300 mg/kg, ip after 30 mins; type: functional, organism-based; parameters: dose 300 mg/kg; in short: as §1
[6] = test system: Mus musculus; experiment: Anticonvulsant activity in Swiss mouse assessed as inhibition of ScPTZ-induced seizures at 30 mg/kg, ip after 30 mins; type: functional, organism-based; parameters: dose 30 mg/kg; in short: as §2
[7] = test system: Mus musculus; experiment: Anticonvulsant activity in Swiss mouse assessed as inhibition of maximal electroshock-induced seizures at 30 mg/kg, ip after 4 hrs; type: functional, organism-based; parameters: dose 30 mg/kg; in short: as §2
[8] = test system: Mus musculus; experiment: Anticonvulsant activity in Swiss mouse assessed as inhibition of maximal electroshock-induced seizures at 30 mg/kg, ip after 30 mins; type: functional, organism-based; parameters: dose 30 mg/kg; in short: as §2
[9] = test system: Mus musculus; experiment: Anticonvulsant activity against magnesium deprivation mediated audiogenic seizure in OF1 mouse assessed as duration of recovery at 6 mg/kg, ip; type: functional; settings: route intraperitoneal
[10] = test system: Mus musculus; experiment: Anticonvulsant activity against magnesium deprivation mediated audiogenic seizure in OF1 mouse assessed as duration of cunvulsions at 6 mg/kg, ip; type: functional; settings: route intraperitoneal
[11] = test system: Mus musculus; experiment: Anticonvulsant activity against magnesium deprivation mediated audiogenic seizure in OF1 mouse assessed as duration of latency plus wide running period at 6 mg/kg, ip; type: functional; settings: route intraperitoneal
[12] = Antioxidant activity assessed as inhibition of pyrogallol autooxidation; type: functional; parameters: concentration or dose not given beside the values; settings: dose or concentration not given here
In short: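 Pyrogallol autooxidation followed at 420 nm in pH 7.4 TRIS saline (5 mM TRIS, 50 mM NaCl). Compound at 0.5 mM final, from a 50 mM DMSO stock; DMSO alone served as blank. Reaction started with 0.75 mM pyrogallol. Percent inhibition calculated from rates over the first 2 min. Mean of three separate determinations.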

[13] = test system: Mus musculus; experiment: Neuroprotective activity against ibotenate-induced focal cerebral injury in Swiss mouse assessed as reduction in size of lesions in grey matter at 4 ug/kg, ip; type: functional; parameters: scale not given: the % may be the effect or the level left
In short: (§3)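 Swiss mouse pups anesthetized with isoflurane, then given 10 µg ibotenate by stereotaxic injection into the right frontoparietal area as two 1 µl boluses. Compound in DMSO given ip at 4 µg/kg; controls received DMSO ip. Brains fixed 5 days later. Lesion maximal diameter in white and cortical grey matter measured on cresyl-violet-stained serial coronal sections, 15 µm thick. ANOVA with Bonferroni test.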

[14] = test system: Mus musculus; experiment: Neuroprotective activity against ibotenate-induced focal cerebral injury in Swiss mouse assessed as reduction in size of lesions in white matter at 4 ug/kg, ip; type: functional; parameters: scale not given: the % may be the effect or the level left; in short: as §3
[15] = test system: Mus musculus; experiment: Anticonvulsant activity in OF1 mouse assessed as protection against NMDA-induced seizures at 49 mg/kg,; type: functional
In short: (§4)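 Normally fed OF1 mice. Compound given ip 1 hr before ip NMDA (137 mg/kg). Protection scored as no seizures over 4 hours after NMDA and no death within 48 hours. […] At 49 mg/kg, the read-out was the NMDA seizure threshold.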

[16] = organism: Mus musculus; experiment: Anticonvulsant activity in OF1 mouse assessed as protection against NMDA-induced seizures; type: functional; in short: as §4
[17] = test system: Mus musculus; experiment: Toxicity in OF1 mouse assessed as rectal temperature at 30 mg/kg; type: organism-based; parameters: dose 30 mg/kg; settings: in vivo
In short: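 Rectal temperature measured in mice given 30 mg/kg ip, 1 hr before testing.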

[18] = test system: Mus musculus; experiment: Anticonvulsant activity in Swiss mouse assessed as inhibition of maximal electroshock-induced seizures at 300 mg/kg, ip after 4 hrs; type: functional, organism-based; parameters: dose 300 mg/kg; in short: as §1
[19] = test system: Mus musculus; experiment: Antinociceptive activity against thermal-stimulus induced pain reflex in OF1 mouse assessed as maximal possible effect at 30 mg/kg, ip after 45 mins by hot plate assay; type: functional; settings: route intraperitoneal
In short: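 OF1 mice given compound ip 45 min before testing, then placed on a hot plate at 55 ± 1 °C. Latency to a pain reflex (vocalization, paw lick, hindpaw flick or jump) recorded, with a 30 s cut-off. Latencies converted to % maximum possible effect. Mean ± SD, 6 treated vs 6 untreated mice per dose.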

[20] = test system: Mus musculus; experiment: Anticonvulsant activity in Swiss mouse assessed as inhibition of ScPTZ-induced seizures at 100 mg/kg, ip after 30 mins; type: functional, organism-based; parameters: dose 100 mg/kg; in short: as §1
[21] = test system: Mus musculus; experiment: Anticonvulsant activity in Swiss mouse assessed as inhibition of ScPTZ-induced seizures at 100 mg/kg, ip after 15 mins; type: functional; parameters: scale not given: the % may be the effect or the level left; settings: route intraperitoneal; in short: as §1
[22] = test system: Mus musculus; experiment: Anticonvulsant activity in Swiss mouse assessed as inhibition of ScPTZ-induced seizures at 100 mg/kg, ip after 1 hr; type: functional; parameters: scale not given: the % may be the effect or the level left; settings: route intraperitoneal; in short: as §1
[23] = test system: Mus musculus; experiment: Anticonvulsant activity in Swiss mouse assessed as inhibition of ScPTZ-induced seizures at 100 mg/kg, ip after 4 hrs; type: functional, organism-based; parameters: dose 100 mg/kg; in short: as §1
[24] = test system: Mus musculus; experiment: Anticonvulsant activity in Swiss mouse assessed as inhibition of ScPTZ-induced seizures at 300 mg/kg, ip after 30 mins; type: functional; parameters: scale not given: the % may be the effect or the level left; settings: route intraperitoneal; in short: as §1
[25] = test system: Mus musculus; experiment: Anticonvulsant activity in Swiss mouse assessed as inhibition of ScPTZ-induced seizures at 300 mg/kg, ip after 4 hrs; type: functional, organism-based; parameters: dose 300 mg/kg; in short: as §1
[26] = test system: Mus musculus; experiment: Neurotoxicity in Swiss mouse assessed as inability of animal to maintain on rotarod at 100 mg, ip after 30 mins by rotarod test; type: toxicity, organism-based; settings: in vivo, 0.5 h
In short: (§5)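 Minimal acute neurotoxicity assessed by rotarod: mouse placed on a 1 inch knurled rod rotating at 6 rpm, at 15 min, 30 min, 1 h or 4 h after ip dosing in methylcellulose. Scored as the percentage of animals toxic, in bands (75–100%, 50–75%, 25–50%, 0–25%, none).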

[27] = test system: Mus musculus; experiment: Neurotoxicity in Swiss mouse assessed as inability of animal to maintain on rotarod […], ip after 15 mins by rotarod test; type: toxicity, organism-based; settings: in vivo; in short: as §5
[28] = test system: Mus musculus; experiment: Neurotoxicity in Swiss mouse assessed as inability of animal to maintain on rotarod […], ip after 1 hr by rotarod test; type: toxicity, organism-based; settings: in vivo; in short: as §5
[29] = test system: Mus musculus; experiment: Neurotoxicity in Swiss mouse assessed as inability of animal to maintain on rotarod […], ip after 4 hr by rotarod test; type: toxicity, organism-based; settings: in vivo; in short: as §5
[30] = test system: Mus musculus; experiment: Neurotoxicity in Swiss mouse assessed as inability of animal to maintain on rotarod at 300 mg, ip after 30 mins by rotarod test; type: toxicity, organism-based; settings: in vivo, 0.5 h; in short: as §5
[31] = test system: Mus musculus; experiment: Neurotoxicity in Swiss mouse assessed as inability of animal to maintain on rotarod […], ip after 4 hrs by rotarod test; type: toxicity, organism-based; settings: in vivo; in short: as §5
[32] = target: Glutamate NMDA receptor; experiment: Displacement of [3H]TCP from NMDA receptor in rat cerebral cortex
[33] = test system: Mus musculus; experiment: Antinociceptive activity against thermal-stimulus induced pain reflex in OF1 mouse assessed as maximal possible effect at 60 mg/kg, ip after 45 mins by hot plate assay; settings: route intraperitoneal
[34] = test system: Mus musculus; experiment: Anxiolytic activity against OF1 mouse assessed as increase in number of crossings of photocell activity meter at 5 mg/kg, ip administered 1 hr before testing measured for 3 mins; settings: route intraperitoneal
[35] = test system: Mus musculus; experiment: Anxiolytic activity against OF1 mouse assessed as increase in number of crossings of photocell activity meter at 30 mg/kg, ip administered 1 hr before testing measured for 3 mins; settings: route intraperitoneal
[36] = test system: Mus musculus; experiment: Anxiolytic activity against OF1 mouse assessed as increase in number of crossings of photocell activity meter at 10 mg/kg, ip administered 1 hr before testing measured for 3 mins; settings: route intraperitoneal

Structure (SMILES) | Activity [1] | Activity [2] | Activity [3] | Activity [4] | Activity [5] | Activity [6] | Activity [7] | Activity [8] | inhibition [12] [%] | Activity [18] | Activity [20] | Activity [23] | Activity [24] [%] | Activity [25] | Activity [26] [%] | Activity [27] [%] | Activity [28] [%] | Activity [29] | Activity [30] [%] | Activity [31] | also measured
N=C(N)c1ccc(NCCNc2ccc(C(=N)N)cc2)cc1 | Non-toxic | inactive | inactive | inactive | inactive | inactive | inactive | inactive | 36.3 | inactive | inactive | inactive | 75 | inactive | 25 | 50 | 75 | Non-toxic | 75 | 25% | Time [9]: 50.3 s; Time [10]: 1.4 s; Time [11]: 4.75 s; Activity [13]: 49%; Activity [14]: 69%; Activity [15]: >10%; ED50 [16]: 6 mg/kg; T [17]: 35.7 °C; Activity [19]: 31.17%; Activity [21]: 75%; Activity [22]: 75%; IC50 [32]: 1400 nM; Activity [33]: 70.33%; Activity [34]: 103.3; Activity [35]: 13.3; Activity [36]: 90.5
N=C(N)c1ccc(N)cc1 | – | – | – | – | – | – | – | – | < 5 | – | – | – | – | – | – | – | – | – | – | – | –
CN(CCN(C)c1ccc(C(=N)N)cc1)c1ccc(C(=N)N)cc1 | Non-toxic | inactive | inactive | inactive | inactive | inactive | inactive | inactive | 51 | inactive | inactive | inactive | 75 | inactive | 25 | 50 | 25 | Non-toxic | 75 | Non-toxic | –
CCN(CCNc1ccc(C(=N)N)cc1)c1ccc(C(=N)N)cc1.Cl.Cl | Non-toxic | – | – | inactive | – | – | inactive | inactive | 28.8 | – | – | – | – | – | 75 | – | – | – | 75 | – | –
CN(CCNc1ccc(C(=N)N)cc1)c1ccc(C(=N)N)cc1.Cl.Cl | Non-toxic | inactive | inactive | inactive | – | inactive | inactive | inactive | 17.5 | – | inactive | inactive | – | – | 75 | – | – | Non-toxic | 75 | – | –
